MIC data for six compounds are collected here from ChEMBL document CHEMBL1629602, “Reconstruction of the phenotypes of methicillin-resistant Staphylococcus aureus by replacement of the staphylococcal cassette chromosome mec with a plasmid-borne copy of Staphylococcus sciuri pbpD gene” (2009).

Experiment [1] relates to Staphylococcus aureus. Kind of experiment: Antibacterial activity against chloramphenicol, tetracycline-resistant Staphylococcus aureus COL-S carrying SSpbpD/mecI-mecR1 plasmid. It is filed as functional. The method, boiled down:
(§1)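 Oxacillin MIC by population analysis: overnight-culture aliquots plated on tryptic soy agar with increasing oxacillin concentrations. CFU counted after 72 h at 30°C.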

Experiment [2] relates to Staphylococcus aureus. Kind of experiment: Antibacterial activity against tetracycline-resistant Staphylococcus aureus COL-S carrying SAmecA plasmid. It counts as functional. Put shortly:
as §1

The test system of experiment [3] is Staphylococcus aureus. Kind of experiment: Antibacterial activity against oxacillin, chloramphenicol, erythromycin-susceptible and tetracycline-resistant Staphylococcus aureus COL-S with SCCmec excised. It counts as functional. The method, boiled down:
as §1

Experiment [4] concerns Staphylococcus aureus. As to the kind of experiment: Antibacterial activity against chloramphenicol, tetracycline-resistant Staphylococcus aureus COL-S carrying SAmecA/mecI-mecR1 plasmid. It counts as functional. The method, boiled down: as §1
Experiment [5] concerns Staphylococcus aureus. As to the kind of experiment: Antibacterial activity against chloramphenicol-susceptible and oxacillin, erythromycin, tetracycline-resistant Staphylococcus aureus COL.
In experiment [6] the test system is Staphylococcus aureus. As to the kind of experiment: Antibacterial activity against tetracycline-resistant Staphylococcus aureus COL-S carrying SSpbpD plasmid. It counts as functional. Put shortly: as §1
Experiment [7] concerns Staphylococcus aureus. As to the kind of experiment: Antibacterial activity against chloramphenicol-resistant Staphylococcus aureus COL carrying mecI-mecR1 plasmid. It is filed as functional. Put shortly: as §1

Values after ≈ are worked out from the molar mass of the structure shown.

With `CO[C@@]1(NC(=O)Cc2cccs2)C(=O)N2C(C(=O)O)=C(COC(N)=O)CS[C@@H]21` [CEFOXITIN], the MIC – broadly, the lowest concentration found to suppress growth – against Staphylococcus aureus [1] is 1.5 µg/mL (≈ 3.51 µM); in the experiment on Staphylococcus aureus [2], 400 µg/mL (≈ 936 µM); against Staphylococcus aureus [3], 3 µg/mL (≈ 7.02 µM); against Staphylococcus aureus [4] it was 6 µg/mL (≈ 14 µM); with Staphylococcus aureus [5], 800 µg/mL (≈ 1870 µM); against Staphylococcus aureus [6], 200 µg/mL (≈ 468 µM). Besides, the minimum inhibitory concentration (MIC) in the experiment with Staphylococcus aureus [7] is 3 µg/mL (≈ 7.02 µM).

For `Cc1onc(-c2ccccc2)c1C(=O)N[C@@H]1C(=O)N2[C@@H]1SC(C)(C)[C@@H]2C(=O)O` [OXACILLIN], the minimum inhibitory concentration (MIC) in the experiment on Staphylococcus aureus [1] is 0.4 µg/mL (≈ 0.996 µM); against Staphylococcus aureus [2], 400 µg/mL (≈ 996 µM); with Staphylococcus aureus [3] it was 0.8 µg/mL (≈ 1.99 µM); in the experiment with Staphylococcus aureus [4] it was 0.8 µg/mL (≈ 1.99 µM); against Staphylococcus aureus [5] it was 800 µg/mL (≈ 1990 µM); in the experiment on Staphylococcus aureus [6] it was 400 µg/mL (≈ 996 µM). The compound also had a minimal inhibitory concentration (MIC) with Staphylococcus aureus [7] of 0.4 µg/mL (≈ 0.996 µM).

As to `CO/N=C(\C(=O)N[C@@H]1C(=O)N2C(C(=O)O)=CCS[C@H]12)c1csc(N)n1` [CEFTIZOXIME], the MIC in the experiment on Staphylococcus aureus [1] amounted to 12 µg/mL (≈ 31.3 µM); against Staphylococcus aureus [2] it was 800 µg/mL (≈ 2090 µM); in the experiment on Staphylococcus aureus [3], 0.8 µg/mL (≈ 2.09 µM); in the experiment with Staphylococcus aureus [4] it was 3 µg/mL (≈ 7.82 µM); against Staphylococcus aureus [5] it was 800 µg/mL (≈ 2090 µM); with Staphylococcus aureus [6], 400 µg/mL (≈ 1040 µM). For the same compound, the MIC against Staphylococcus aureus [7] was 3 µg/mL (≈ 7.82 µM).

On to `CC1=C(C(=O)O)N2C(=O)[C@@H](NC(=O)[C@H](N)C3=CCC=CC3)[C@H]2SC1` [CEPHRADINE], for which the minimal inhibitory concentration (MIC) in the experiment with Staphylococcus aureus [1] came out at 3 µg/mL (≈ 8.59 µM); against Staphylococcus aureus [2], 400 µg/mL (≈ 1140 µM); against Staphylococcus aureus [3], 6 µg/mL (≈ 17.2 µM); against Staphylococcus aureus [4], 12 µg/mL (≈ 34.3 µM); in the experiment with Staphylococcus aureus [5] it was 400 µg/mL (≈ 1140 µM); in the experiment on Staphylococcus aureus [6], 100 µg/mL (≈ 286 µM). Moreover, the MIC against Staphylococcus aureus [7] came out at 6 µg/mL (≈ 17.2 µM).

As to `N[C@@H]1CONC1=O` [CYCLOSERINE], the results for the MIC with Staphylococcus aureus [2], against Staphylococcus aureus [5] and in the experiment with Staphylococcus aureus [6] were 8 µg/mL (≈ 78.4 µM), 1 µg/mL (≈ 9.79 µM) and 0.75 µg/mL (≈ 7.35 µM), respectively.

`CO/N=C(\C(=O)N[C@@H]1C(=O)N2C(C(=O)O)=C(COC(C)=O)CS[C@H]12)c1csc(N)n1` [CEFOTAXIME]: the minimal inhibitory concentration (MIC) in the experiment with Staphylococcus aureus [1] turned out to be 6 µg/mL (≈ 13.2 µM); against Staphylococcus aureus [2], 800 µg/mL (≈ 1760 µM); in the experiment on Staphylococcus aureus [3], 0.8 µg/mL (≈ 1.76 µM); with Staphylococcus aureus [4] it was 6 µg/mL (≈ 13.2 µM); against Staphylococcus aureus [5], 800 µg/mL (≈ 1760 µM); in the experiment with Staphylococcus aureus [6], 200 µg/mL (≈ 439 µM). The compound further showed an MIC in the experiment on Staphylococcus aureus [7] of 6 µg/mL (≈ 13.2 µM).
